Apaf1 activ = human Apaf-1 activation; O14727; Apaf-1 apoptosome caspase-3 activation, DEVD-Rh110 fluorescence; hits give low values; activity change, negative = activation, % at 20 µM; 0.31% of 330,000 active;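 active means activity change at or below -40% at 20 µM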
Target sequence (O14727 whole entry, looked up): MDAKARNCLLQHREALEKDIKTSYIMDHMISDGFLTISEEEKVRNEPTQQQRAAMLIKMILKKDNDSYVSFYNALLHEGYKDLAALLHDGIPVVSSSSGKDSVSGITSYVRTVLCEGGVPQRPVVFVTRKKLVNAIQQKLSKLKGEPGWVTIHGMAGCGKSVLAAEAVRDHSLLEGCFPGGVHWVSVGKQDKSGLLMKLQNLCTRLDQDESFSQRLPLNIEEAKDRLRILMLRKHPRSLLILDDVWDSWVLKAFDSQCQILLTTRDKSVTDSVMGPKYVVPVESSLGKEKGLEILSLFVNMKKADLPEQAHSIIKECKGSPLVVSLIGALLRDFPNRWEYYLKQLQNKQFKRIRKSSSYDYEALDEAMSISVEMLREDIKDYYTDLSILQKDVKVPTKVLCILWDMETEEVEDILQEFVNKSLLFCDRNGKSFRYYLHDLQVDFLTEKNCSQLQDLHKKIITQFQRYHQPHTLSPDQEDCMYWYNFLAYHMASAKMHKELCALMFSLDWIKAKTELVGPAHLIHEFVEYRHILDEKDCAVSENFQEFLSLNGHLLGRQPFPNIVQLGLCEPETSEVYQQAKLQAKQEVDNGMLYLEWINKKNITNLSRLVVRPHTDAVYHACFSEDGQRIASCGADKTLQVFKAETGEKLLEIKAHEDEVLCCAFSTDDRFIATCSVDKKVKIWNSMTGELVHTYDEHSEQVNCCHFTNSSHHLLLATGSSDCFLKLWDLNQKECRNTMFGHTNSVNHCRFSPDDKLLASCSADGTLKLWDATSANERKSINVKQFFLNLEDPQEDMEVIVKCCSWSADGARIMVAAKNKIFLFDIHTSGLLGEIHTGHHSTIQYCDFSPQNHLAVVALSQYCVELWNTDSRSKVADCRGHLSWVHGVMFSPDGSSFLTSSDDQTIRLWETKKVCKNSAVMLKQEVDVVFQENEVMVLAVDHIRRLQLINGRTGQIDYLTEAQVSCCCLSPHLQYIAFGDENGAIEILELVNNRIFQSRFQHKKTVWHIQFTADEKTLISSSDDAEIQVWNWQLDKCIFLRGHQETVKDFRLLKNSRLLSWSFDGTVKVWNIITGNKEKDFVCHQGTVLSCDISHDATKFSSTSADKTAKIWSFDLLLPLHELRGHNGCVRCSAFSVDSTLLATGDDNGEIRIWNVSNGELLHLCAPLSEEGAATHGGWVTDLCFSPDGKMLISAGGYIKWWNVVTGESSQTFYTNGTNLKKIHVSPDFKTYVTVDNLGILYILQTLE
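Schedule: 30 min preincubation, 50 min reaction, room temperature / System: biochemical Apaf-1 apoptosome reconstitution / Medium: 20 mM HEPES pH 7.5 with CHAPS, BSA / Evaluation: Caspase-3 cleavage activity downstream of Apaf-1 activation / Detection: Caspase-3-released Rh110 fluorescence, 540 nm emission, 480 nm excitation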
Rh110 act interf = Rh110 signal interference in Apaf-1 activator counter-screen; shares compounds with Apaf1 activ; Rh110 fluorescence interference, quenched caspase reaction, Ex480/Em540; fluorescence interference (activity change), % at 20 µM, hits read low; 980 tested, under 10 active;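 active means mean activity change at or below -40% when tested at 20 µM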
Apaf-1 act conf2 = confirmation of human Apaf-1 activators; AID 504617; shares compounds with Apaf1 activ; activity change, negative = activation, % at 20 µM; 5% of 980 active; reconstituted apoptosome caspase-3 activity, DEVD-Rh110 fluorescence; hits give low values;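 active means mean activity change at or below -40%, meaning activation of 40% or more, at 20 µM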
The depositor's hits bear a star; nt = not tested or not shown. Not all results are given here.

SMILES	Apaf1 activ	Rh110 act interf	Apaf-1 act conf2
COCCNC(=O)c1c[nH]c2ccc(S(=O)(=O)N(C)c3ccc(C)c(C)c3)cc2c1=O	-68*	19	19
CCOC(=O)c1c(NC(=O)c2ccco2)n(C2CCCCC2)c2nc3ccccc3nc12	88	nt	nt
C=CCNC(C(=O)Nc1cccc(OC)c1)c1ccccc1 (stereo unspecified)	43	nt	nt
CC(=O)Nc1c(S(=O)(=O)c2ccccc2)c2nc3ccccc3nc2n1Cc1ccccc1	60	nt	nt
COc1ccc(CC(=O)N(C)CC(=O)Nc2ccccc2Cl)cc1S(=O)(=O)N1CCOCC1	59	nt	nt
COc1ccc(CC2=CC(=O)c3ccccc3C2=O)cc1	50	nt	nt
CCCCCC#CCC#CCC#CCC#CCCCC(=O)O	41	nt	nt
Cc1cnc(NC(=O)CSc2ncc(-c3ccccc3)n2Cc2ccco2)s1	42	nt	nt
O=C1N/C(=C\c2ccc(O)cc2)C(=O)c2ccccc21	97	nt	nt
CN1CCc2cccc3c2[C@H]1Cc1ccc(O)c(O)c1-3	42	nt	nt
O=c1[nH]c(C2CCN(S(=O)(=O)c3ccc(C(F)(F)F)cc3)CC2)nc2c1nnn2Cc1ccc(F)cc1	41	nt	nt
COC(=O)C1=C(C)N(Cc2ccccc2)C(=NCC(C)C)N[C@H]1c1cccc(C(F)(F)F)c1	58	nt	nt
N#Cc1ccsc1NC(=O)c1ccc(Cl)c([N+](=O)[O-])c1	48	nt	nt
Cc1ccc(C(=O)c2c(C)oc3c2C(=O)C(=O)c2ccccc2-3)cc1	88	nt	nt
COc1ccc(CCN2CCC(Nc3nc4ccccc4n3Cc3ccc(F)cc3)CC2)cc1	56	nt	nt
CCOC(=O)c1cc2cc3ccccc3cc2[nH]1	58	nt	nt
COC1=CC(=O)c2ccccc2C1=O	79	nt	nt
CCCN(CC1CC1)c1nc(N)c2c(N)nc(OC)cc2c1C#N	93	nt	nt
O=C(O)C1CCCN(S(=O)(=O)c2ccc(-c3ccc(=O)[nH]n3)s2)C1 (stereo unspecified)	-350*	-5	10
CN(C)CCCN1c2ccccc2Sc2ccc(Cl)cc21	42	nt	nt
Cc1ccc(-n2c(SCC(=O)Nc3cc(C)on3)nc3c([nH]c4ccccc43)c2=O)cc1	54	nt	nt
COc1ccccc1-c1sc2ccccc2c1-c1ccc(OCCN2CCCCC2)cc1	62	nt	nt
COCCNc1nc2nonc2nc1N(C)Cc1cccc2cnccc12	-346*	-2	11
Cc1cc(-c2nnc(CCC(=O)NC(C)(C)C34CC5CC(CC(C5)C3)C4)o2)no1	-55*	8	5
CC(=O)N1CCN(C(=S)NC(=O)C23CC4CC(CC(C4)C2)C3)CC1	48	nt	nt
SMILES	Apaf1 activ	Rh110 act interf	Apaf-1 act conf2
CCCCNc1c(-c2ccc(SC(C)CC)cc2)nc2cnccn12 (stereo unspecified)	60	nt	nt
CCOc1cc(C(c2c(C)[nH][nH]c2=O)c2c(C)[nH][nH]c2=O)ccc1OS(=O)(=O)c1ccc(C)cc1	41	nt	nt
CN(C)CCCN(C(=O)c1ccc(S(=O)(=O)N2CCc3ccccc3C2)cc1)c1nc2ccc(F)cc2s1	70	nt	nt
Cn1c(=O)n(C)c2cc(/C=N/NC(=O)c3cc4cc(Br)ccc4o3)ccc21	43	nt	nt
C#CCOCCOCCOCCNc1nc(N2CCN(C(=O)[C@H]([C@@H](C)CC)n3cc([C@@H](N)CO)nn3)CC2)nc(N2CCN(C(=O)[C@H](Cc3cc4ccccc4[nH]3)n3cc([C@@H](N)C(C)CC)nn3)CC2)n1 (stereo partly specified)	48	nt	nt
COc1cccc(N2C(=O)CC(Nc3ccc(N4CCOCC4)cc3)C2=O)c1 (stereo unspecified)	-393*	1	16
CN(C)CCCNS(=O)(=O)c1ccc(N2CCC(c3ccc(Cl)cc3)=N2)cc1	73	nt	nt
CC(C)NC(=O)C1CCN(S(=O)(=O)c2ccc(N3CCCC3=O)cc2)CC1	-332*	-3	2
C=CC(=O)Nc1ccc(CN2C(=O)N(c3c(Cl)c(OC)cc(OC)c3Cl)Cc3cnc(NCCCCN(CC)CC)nc32)cc1	63	nt	nt
Cc1cc(C)n2nc(SC(C)C(=O)N(C)c3ccccc3)nc2n1 (stereo unspecified)	-54*	1	10
C#CCOCCOCCOCCNc1nc(N2CCN(C(=O)CCCCCCCCCCNC(=O)Cn3cc(CCCCCN)nn3)CC2)nc(N2CCN(C(=O)CCCCCCCCCCNC(=O)[C@H](CO)n3cc(CCCCCN)nn3)CC2)n1	63	nt	nt
C#CCOCCOCCOCCNc1nc(N2CCN(C(=O)CCCCCCCCCCNC(=O)[C@H](CCCCN)n3cc(C)nn3)CC2)nc(N2CCN(C(=O)CCCCCCCCCCNC(=O)[C@@H]([C@H](C)O)n3cc(C)nn3)CC2)n1	54	nt	nt
C#CCOCCOCCOCCNc1nc(N2CCN(C(=O)CCCCCCCCCCNC(=O)[C@H](CCCCN)n3cc(CCO)nn3)CC2)nc(N2CCN(C(=O)CCCCCCCCCCNC(=O)[C@H](CCCCN)n3cc(CCCC(=O)O)nn3)CC2)n1	59	nt	nt
CCN(Cc1ccccc1)C(=O)C1CCC(CNc2c(N3CCOCC3)c(=O)c2=O)CC1 (stereo unspecified)	-410*	10	1
CC1(C(=O)NCc2ccccn2)C=CCN1C(=O)c1ccccc1 (stereo unspecified)	-273*	6	-4
COc1ccccc1-c1c(C#N)c(N)nc2c1CCc1ccccc1-2	96	nt	nt
O=C1C(C2=C(O)c3ccccc3C2=O)=Nc2ccccc21	66	nt	nt
CCn1c(SCC(=O)OC(C)C)nnc1-c1ccccc1	-76*	-1	7
CCN(c1ccccc1)S(=O)(=O)c1cccc(C(=O)NCCN2CCOCC2)c1	44	nt	nt
COc1cccc(-c2cc(C(=O)N3CCN(c4ccc(F)cc4)CC3)no2)c1	-69*	-1	16
CC(=O)N(/N=C1\Sc2ccccc2C1=O)c1cccc(C)c1	86	nt	nt
Cc1ccc(SCC(=O)Nc2nccs2)cc1	-524*	-5	9
CCOC(=O)Nc1ccc2c(c1)N(C(=O)OCCN(C)C)c1ccccc1CC2	-1	nt	nt
O=S(=O)(NCC(Nc1ccccc1)c1ccccc1)c1ccc(Cl)cc1 (stereo unspecified)	-245*	8	18
COc1ccc(N2C(=O)CCC(C(=O)O)C2c2ccccc2OC)cc1 (stereo unspecified)	-172*	-2	6
SMILES	Apaf1 activ	Rh110 act interf	Apaf-1 act conf2
C[C@H](NC(=O)N1CCn2c1nc1ccccc12)C(=O)NC1CCCCC1	-168*	15	16
CCN(CC)CCCNc1ccc(-c2nnc(-c3ccc(OCC(C)C)cc3)o2)cn1	41	nt	nt
O=C(CSc1ccc(-c2ccc3c(c2)OCO3)nn1)Nc1nccs1	-45*	9	12
CC/C(=C(\c1ccc(O)cc1)c1ccc(OCCN(C)C)cc1)c1ccccc1	65	nt	nt
CCOc1ccccc1N(CC(=O)Nc1ccc(S(=O)(=O)N2CCOCC2)cc1)S(=O)(=O)c1ccc(Cl)cc1	-68*	-1	10
O=C(/C=C/c1ccc(-c2ccccc2[N+](=O)[O-])o1)c1ccc(Br)cc1	49	nt	nt
C#CCOCCOCCOCCNc1nc(N2CCN(C(=O)[C@H]([C@@H](C)CC)n3cc([C@@H](N)Cc4ccc(O)cc4)nn3)CC2)nc(N2CCN(C(=O)[C@H](Cc3cc4ccccc4[nH]3)n3cc([C@@H](N)C(C)CC)nn3)CC2)n1 (stereo partly specified)	49	nt	nt
Cc1ccccc1NC(=O)NC1CCCCCCC1	-63*	4	6
Cc1[nH]n(-c2ccccc2)c(=O)c1/C=N/Nc1nncc(-c2ccccc2)n1	81	nt	nt
COc1cc(NC(C)CCCN)c2ncccc2c1Oc1ccccc1 (stereo unspecified)	70	nt	nt
Cc1c(/C=N/Nc2nc3ccccc3[nH]2)c2ccccc2n1C	43	nt	nt
COc1ccc2sc(-c3ccccc3OC)c(-c3ccc(OCCN(C)C)cc3)c2c1	65	nt	nt
